We go through 37 molecules from ChEMBL document CHEMBL4334542, “Antimalarial N 1,N 3-Dialkyldioxonaphthoimidazoliums: Synthesis, Biological Activity, and Structure-activity Relationships” (ACS Med Chem Lett, 2020).

SMILES strings stand for the structures. The source made the active and inactive calls. No cut-off for these calls is given here.

Test [1] has as its system CHO-K1. Description: Cytotoxicity against CHOK1 cells assessed as reduction in cell viability incubated for 48 hrs by CellTiter 96 aqueous one solution assay. It is filed as cell-based. Particulars: Cricetulus griseus, CHO-K1, 48 h. The gist of the method: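 Cell growth measured by a tetrazolium dye assay. IC50 is the concentration reducing growth by 50% relative to untreated cultures; mean ± SD of n = 3 separate determinations.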

Test [2] has as its system Plasmodium falciparum. Briefly: Antimalarial activity against asexual stage of Plasmodium falciparum Dd2 infected in erythrocytes assessed as reduction in parasite growth incubated for 48 hrs under hypoxic condition by Hoechst 33342 staining based flow cytometry. It is filed as functional, organism-based. Conditions: Dd2, 48 h. The gist of the method: (§1)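 Asexual Dd2 and 3D7 parasites in erythrocytes; DNA content of infected cells measured by Hoechst 33342 staining and FACS. IC50 is the concentration giving 50% of the net fluorescence of untreated control cultures; mean ± SD of n = 3 separate determinations.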

The test system of test [3] is Plasmodium falciparum. Description: Antimalarial activity against asexual stage of Plasmodium falciparum 3D7 infected in erythrocytes assessed as reduction in parasite growth incubated for 48 hrs under hypoxic condition by Hoechst 33342 staining based flow cytometry. Conditions: 3D7, 48 h. It is filed as functional, organism-based. The gist of the method: as §1
Background: Flow cytometry measures light scatter and fluorescence of single cells or particles in a stream.

Test [4] concerns Plasmodium falciparum. Briefly: Antimalarial activity against asexual stage of Plasmodium falciparum W2 assessed as reduction in parasite growth incubated for 96 hrs by SYBR Green I dye-based fluorescence assay. It is filed as functional, organism-based. Conditions: W2, 96 h.
Test [5] has as its system Plasmodium falciparum. Briefly: Antimalarial activity against asexual stage of Plasmodium falciparum K1 assessed as reduction in parasite growth incubated for 96 hrs by SYBR Green I dye-based fluorescence assay. The format is functional, organism-based. Conditions: K1, 96 h. The gist of the method: (§2)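 Asexual NF54, K1 and W2 parasites; proliferation read as SYBR Green I fluorescence. IC50 is the concentration giving 50% of the net SYBR Green I fluorescence of untreated control cultures; mean ± SEM of n = 3 independent biological replicates.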

Test [6] concerns Plasmodium falciparum. Briefly: Antimalarial activity against Plasmodium falciparum NF54 late gametocytes transfected with luciferase gene incubated for 48 hrs by luciferase reporter gene assay. It is filed as functional, organism-based. Particulars: NF54, 48 h. The gist of the method: (§3)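 Gametocytes of NF54-Pfs16-GFP-Luc, early (>95% stage II/III) or late (>90% stage IV/V); luciferase read-out. IC50 is the concentration giving 50% reduction of luminescence; mean ± SEM of n = 3 independent biological replicates.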
On the technique in general: In a reporter assay the amount or activity of a reporter protein is the signal.

Test [7] has as its system Plasmodium falciparum. Briefly: Antimalarial activity against asexual stage of Plasmodium falciparum NF54 assessed as reduction in parasite growth incubated for 96 hrs by SYBR Green I dye-based fluorescence assay. The format is functional, organism-based. Conditions: NF54, 96 h. The gist of the method:
as §2

In test [8] the test system is Plasmodium falciparum. Briefly: Antimalarial activity against Plasmodium falciparum NF54 early gametocytes transfected with luciferase gene incubated for 48 hrs by luciferase reporter gene assay. The format is functional, organism-based. Particulars: NF54, 48 h. The gist of the method: as §3
Test [9] concerns Plasmodium falciparum. Description: Antimalarial activity against asexual stage of Plasmodium falciparum NF54 assessed as reduction in parasite growth at 1 uM incubated for 96 hrs by SYBR Green I dye-based fluorescence assay relative to control. The format is functional. On the set-up: scale not given: the % may be the effect or the level left.
Test [10] in a line: Redox cycling activity of the compound […] measured after 45 mins by phenol red reagent based horseradish peroxidase coupled assay. The gist of the method:
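Redox cycling EC50 determined by the phenol red horseradish peroxidase assay.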

The IC50 is the concentration that inhibits the measured activity by half. For the molecule `CCCC[n+]1c2c(n(C(C)C)c1C)C(=O)c1ccccc1C2=O`, the IC50 in test [1] turned out to be 80300 nM; in test [2] it was 14.9 nM; in test [3] it was 11.6 nM.

On to `CCCCCC[n+]1c2c(n(CC(C)C)c1C)C(=O)c1ccccc1C2=O`, for which the IC50 in test [4] is 5.28 nM; in test [5], 10 nM; in test [6], 551 nM; in [7], 6.2 nM; in test [8], 143 nM.

For `Cc1n(C)c2c([n+]1C1CC1)C(=O)c1ccccc1C2=O`, the IC50 was determined as 3100 nM in test [1], 30.4 nM in test [2] and 25.7 nM in test [3].

In the case of `Cc1n(CC(C)C)c2c([n+]1C1CC1)C(=O)c1ccccc1C2=O`, the IC50 in [4] amounted to 2.55 nM; in test [5] it was 5.85 nM; in test [6], 832 nM; in [7], 3.94 nM; in [8] it was 139 nM.

For the molecule `CCCCCCCCCCCC[n+]1c2c(n(CC(C)C)c1C)C(=O)c1ccccc1C2=O`, the IC50 was 5.5 nM in test [4]; 11.2 nM in test [5]; 174 nM in [6]; 4.3 nM in test [7]; 361 nM in [8].

For `CC1=CC(=O)c2ccccc2C1=O` [MENADIONE], the Activity in [9] was 20 - 40%.

On to `CCCn1c2c([n+](C3CC3)c1C)C(=O)c1ccccc1C2=O`, for which the IC50 in test [1] worked out at 5500 nM; in test [2], 20.7 nM; in test [3] it was 331 nM.

Take `Cc1n(C)c2c([n+]1C)C(=O)c1ccccc1C2=O`: the IC50 in test [1] came to 5700 nM; in test [2] it was 26.5 nM; in [3], 22.6 nM.

As for `Cc1n(C2CC2)c2c([n+]1C1CC1)C(=O)c1ccccc1C2=O`, the IC50 turned out to be 42500 nM in test [1], 38.6 nM in [2] and 41.5 nM in test [3].

As to `Cc1nc2c(n1C)C(=O)c1ccccc1C2=O`, the outcome in [10] was inactive. In addition, the Activity result in test [9] is “<=50%”.

Consider `Cc1n(C)c2c([n+]1C(C)C)C(=O)c1ccccc1C2=O`, for which the IC50 turned out to be 4700 nM in test [1], 16.1 nM in test [2] and 4.8 nM in test [3].

With `O=C1C=CC(=O)C=C1` [BENZOQUINONE], the Activity in test [9] is given as 20 - 40%.

Regarding `CCn1c(C)nc2c1C(=O)c1ccccc1C2=O`, in test [10], the outcome was inactive. Besides, in [9], the Activity result was “<=50%”.

`CCn1c2c([n+](C3CC3)c1C)C(=O)c1ccccc1C2=O`: the figures for the concentration for half-maximal inhibition (IC50) in test [1], in [2] and in test [3] were 6600 nM, 35 nM and 66.1 nM, respectively.

Take `CCCn1c(C)nc2c1C(=O)c1ccccc1C2=O`: the outcome in [10] was inactive. The Activity entry in test [9] is listed as “<=50%”.

For `Cc1nc2c(n1C(C)C)C(=O)c1ccccc1C2=O`, the result in [10] was inactive. For the same molecule, in [9], the Activity entry is “<=50%”.

Turning to `CCCn1c2c([n+](CCC)c1C)C(=O)c1ccccc1C2=O`, the IC50 was found to be 16200 nM in [1], 11.3 nM in test [2] and 26.9 nM in test [3].

As to `CCCCn1c2c([n+](CCCC)c1C)C(=O)c1ccccc1C2=O`, the IC50 is 30400 nM in test [1], 43.6 nM in test [2] and 50.5 nM in test [3].

For `Cc1n(C(C)C)c2c([n+]1C1CC1)C(=O)c1ccccc1C2=O`, the IC50 was 14600 nM in test [1], 25 nM in test [2] and 15.8 nM in test [3].

As for `CCCCCCCCCC[n+]1c2c(n(CC(C)C)c1C)C(=O)c1ccccc1C2=O`, the IC50 in test [4] was 6.1 nM; in test [5], 13.3 nM; in test [6], 237 nM; in test [7], 4.96 nM; in test [8], 370 nM.

Turning to `COCC[n+]1c2c(n(Cc3cnccn3)c1C)C(=O)c1ccccc1C2=O` [SEPANTRONIUM BROMIDE], the IC50 in test [2] is 45.9 nM; in test [3] it was 38.6 nM.

As to `CCCC[n+]1c2c(n(CC(C)C)c1C)C(=O)c1ccccc1C2=O`, the IC50 in [4] is 5.1 nM; in test [5] it was 9.85 nM; in [6], 275 nM; in test [7] it was 7.2 nM; in [8] it was 181 nM.

For the molecule `CCCCn1c2c([n+](C3CC3)c1C)C(=O)c1ccccc1C2=O`, the IC50 in [1] is 10100 nM; in [2] it was 20.8 nM; in test [3], 182 nM.

Regarding `CCCCn1c(C)nc2c1C(=O)c1ccccc1C2=O`, the result in [10] was inactive. Further, the Activity result in test [9] was “<=50%”.

As to `CCCCCCCC[n+]1c2c(n(CC(C)C)c1C)C(=O)c1ccccc1C2=O`, the IC50 turned out to be 3.6 nM in test [4]; 8.23 nM in [5]; 164 nM in test [6]; 4.36 nM in [7]; 39 nM in test [8].

In the case of `CC[n+]1c2c(n(C(C)C)c1C)C(=O)c1ccccc1C2=O`, the figures for the IC50 in test [1], in test [2] and in test [3] were 15100 nM, 11.7 nM and 61.5 nM, respectively.

Consider `Cc1n(CC(C)C)c2c([n+]1C)C(=O)c1ccccc1C2=O`, for which the IC50 came out at 1.85 nM in [4]; 3.4 nM in test [5]; 1090 nM in [6]; 1.92 nM in test [7]; 41 nM in test [8].

For `CC[n+]1c2c(n(CC(C)C)c1C)C(=O)c1ccccc1C2=O`, the IC50 amounted to 1.62 nM in [4]; 3.1 nM in test [5]; 1020 nM in test [6]; 1.63 nM in test [7]; 33 nM in test [8].

With `Cc1n(CC(C)C)c2c([n+]1C(C)C)C(=O)c1ccccc1C2=O`, the half-inhibitory concentration (IC50) is 1.96 nM in [4]; 4.22 nM in test [5]; 689 nM in [6]; 2.36 nM in test [7]; 229 nM in [8].

With `CCC[n+]1c2c(n(CC(C)C)c1C)C(=O)c1ccccc1C2=O`, the IC50 was found to be 2.12 nM in test [4]; 4.42 nM in test [5]; 842 nM in test [6]; 2.97 nM in test [7]; 269 nM in [8].

Consider `CCn1c2c([n+](CC)c1C)C(=O)c1ccccc1C2=O`, for which the IC50 came out at 14700 nM in test [1], 19.1 nM in [2] and 6 nM in [3].

Consider `CCC[n+]1c2c(n(C)c1C)C(=O)c1ccccc1C2=O`, for which the IC50 in [1] worked out at 3900 nM; in test [2], 14.3 nM; in test [3] it was 4.8 nM.

In the case of `CC[n+]1c2c(n(C)c1C)C(=O)c1ccccc1C2=O`, the IC50 in [1] stood at 3600 nM; in test [2], 19.9 nM; in [3] it was 8.4 nM.

With `Cc1n(CC(C)C)c2c([n+]1CC(C)C)C(=O)c1ccccc1C2=O`, the IC50 in test [4] was determined as 5.75 nM; in test [5], 12.5 nM; in test [6], 812 nM; in [7], 9.19 nM; in test [8] it was 337 nM.

Turning to `CCCC[n+]1c2c(n(CCC)c1C)C(=O)c1ccccc1C2=O`, the IC50 in [1] was determined as 26800 nM; in test [2], 20.9 nM; in test [3], 18.8 nM.

On to `CCCC[n+]1c2c(n(C)c1C)C(=O)c1ccccc1C2=O`, for which the IC50 in test [1] was found to be 13100 nM; in test [2] it was 14.1 nM; in test [3] it was 4.3 nM.

Regarding `CN(C)c1ccc2nc3ccc(N(C)C)cc3[s+]c2c1` [METHYLENE BLUE ANHYDROUS], the IC50 in [6] is 143 nM; in test [8] it was 95 nM.
